SENP8 block-1: blocks the human protease SENP8; Q96LD8; purified SENP8, Z-RLRGG-aminoluciferin cleavage, luminescence; inhibition, % at 10 µM; 1.2% of 330,000 active; AID 2540; in the data active = inhibition above about 50%
Apaf-1 inh: blocks human Apaf-1 apoptosome activity | O14727 | reconstituted apoptosome caspase-3 activity, DEVD-Rh110 fluorescence | inhibition, % at 20 µM | 0.71% of 330,000 active | AID 489030; active = inhibition of at least 40% at 20 µM;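 note: plate controls were DMSO wells for no effect and DEVD-CHO caspase inhibitor wells for full effect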
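Assay system: Apoptosome proteins | Medium: pH 7.5 Hepes buffer with CHAPS, BSA, DTT | Also added: Cytochrome c and DEVD-Rh110 substrate | Times: 30 min plus 50 min, RT | Detection: Rhodamine 110 fluorescence at Ex 480/Em 540 nm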
SENP1 inh: blocks the human SENP1 SUMO protease catalytic domain | 0.21% of 360,000 active | inhibition, % at 10 µM | recombinant SENP1 catalytic domain, CyPet-SUMO1-YPet FRET cleavage;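 active = inhibition at least 30% at 10 µM, raw YFP signal under a set limit, fluorescence ratio 0.5 to 1.5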;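 note: 0% = enzyme with DMSO and 100% = no enzyme wells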
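Test system: recombinant human SENP1 catalytic domain, His6-tagged / Medium: pH 8 Tris buffer with EDTA, NaCl, BME, BSA, NP40, catalase / Also added: SUMO1 FRET substrate flanked by Cypet and Ypet, 25 nM / Times: 50 min reaction at room temperature / Signal: FRET, CFP and YFP emission / Control set: no-enzyme low control and enzyme-plus-DMSO high control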
SENP6 block: SENP6 protease inhibition. inhibition, % at 10 µM. Q9GZR1. 1.8% of 330,000 active. Recombinant SENP6 catalytic domain, aminoluciferin luminescence. AID 2599;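 active = inhibition above about 50% at the single tested dose, limit read from the data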;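 note: plate controls were DMSO wells with enzyme for no effect and DMSO wells lacking enzyme for full effect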
Target sequence (Q9GZR1 628-1112 limits assumed): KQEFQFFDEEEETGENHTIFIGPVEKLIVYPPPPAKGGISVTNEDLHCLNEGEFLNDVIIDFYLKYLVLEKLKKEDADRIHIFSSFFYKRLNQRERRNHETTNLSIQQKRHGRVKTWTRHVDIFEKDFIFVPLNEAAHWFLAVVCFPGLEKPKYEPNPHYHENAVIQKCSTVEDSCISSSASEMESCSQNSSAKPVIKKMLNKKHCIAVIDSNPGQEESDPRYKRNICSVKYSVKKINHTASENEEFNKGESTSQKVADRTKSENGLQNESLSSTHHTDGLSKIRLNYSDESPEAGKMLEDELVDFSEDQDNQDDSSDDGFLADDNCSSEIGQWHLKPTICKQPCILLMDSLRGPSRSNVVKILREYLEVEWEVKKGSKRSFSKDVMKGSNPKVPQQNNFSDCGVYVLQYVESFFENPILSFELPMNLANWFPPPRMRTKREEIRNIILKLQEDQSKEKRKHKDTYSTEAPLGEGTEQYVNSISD
SENP8 block-2: blocks human SENP8 cleavage of Nedd8 substrate; Q96LD8; inhibition, % at 20 µM; recombinant SENP8, Nedd8 substrate fluorescence; 0.64% of 360,000 active; in the data active = inhibition mostly above about 40%, no sharp cut-off; inactive = mostly below about 27%
SENP7 inh: SENP7 protease inhibition; Q9BQF6; recombinant SENP7, Z-RLRGG-aminoluciferin luminescence, 40 min; inhibition, % at 5 µM; 1.5% of 330,000 active; AID 434973;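 active = inhibition above about 50% at the single test dose, limit read from the data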;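 note: plate controls were DMSO with enzyme for no effect and no enzyme buffer wells for full effect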
SENP8 conf: confirmation of human SENP8 protease inhibitors; Recombinant SENP8, Z-RLRGG-aminoluciferin luminescence, 60 min; AID 488912; shares compounds with SENP7 inh; 40% of 6,200 active; inhibition, % at 12.5 µM;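 active = mean inhibition across replicates above about 50%, limit read from the data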
SENP6 conf: human SENP6 inhibition, confirmed; shares compounds with SENP7 inh; inhibition, % at 12.5 µM; 58% of 6,200 active; recombinant SENP6, Z-RLRGG-aminoluciferin luminescence
SENP7 confirm: confirmation of human SENP7 protease inhibitors | shares compounds with SENP7 inh | recombinant SENP7, Z-RLRGG-aminoluciferin luminescence, 40 min | inhibition, % at 12.5 µM | 69% of 6,200 active
Casp3 SENP sel: caspase-3 inhibition (SENP selectivity assay); AID 488918; purified caspase-3, Z-DEVD-aminoluciferin luminescence, 60 min; 60% of 6,200 active; shares compounds with SENP7 inh; inhibition, % at 12.5 µM;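 active = mean inhibition above about 50%, limit read from the data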;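 note: plate controls were enzyme with DMSO for no effect and wells without caspase-3 for full effect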
Target sequence (P42574 28-227 limits assumed): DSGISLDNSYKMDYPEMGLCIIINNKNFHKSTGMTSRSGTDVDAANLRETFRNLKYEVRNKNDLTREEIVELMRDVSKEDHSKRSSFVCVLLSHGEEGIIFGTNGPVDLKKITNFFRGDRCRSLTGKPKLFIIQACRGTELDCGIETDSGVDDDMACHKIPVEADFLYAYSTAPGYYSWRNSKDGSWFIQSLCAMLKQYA
Luc interf: interferes with luciferase luminescence in SENP counter-screen; Pre-incubated SENP8/Z-RLRGG-aminoluciferin, luciferase luminescence interference; 39% of 6,200 active; shares compounds with SENP7 inh; inhibition, % at 12.5 µM;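 active = mean inhibition above about 50% when retested at one dose, limit read from the data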;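 note: plate controls were DMSO wells with completed reaction for no effect and substrate without enzyme for full effect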
Starred values were filed as active, the others as inactive. Most compounds without a hit are left out; they make up all but 2.9% or so of the library.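 Rule for the calls, unless noted: active = mean inhibition above about 50% in the one-dose retest (limit read from the data); inactive = the rest.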

What do the screens show for `O=C1C=C(N2CCOCC2)c2cccc3cccc1c23`?
SENP1 inh: 12.2; SENP8 block-2: 18.7

Results for CC(=O)N1CCN(C(=O)c2cccc(S(=O)(=O)N3CCOCC3)c2)CC1 ?
SENP8 block-1: -4.6; Apaf-1 inh: -3.7; SENP1 inh: 4.3; SENP6 block: -6.8; SENP8 block-2: 22.7; SENP7 inh: 0.0

Results for CCCCCCCCN1C(=O)[C@H](CC(=O)N2CCOCC2)C[C@@]2(C(=O)OC)CC(C)(C)CC=C12 ?
SENP1 inh: 2.6; SENP8 block-2: 25.6

Results for Cc1cc(/C=C2\SC(=S)N(C)C2=O)c(C)n1-c1cccc(O)c1 ?
SENP8 block-1: 79.9*; Apaf-1 inh: -3.3; SENP1 inh: -30.5; SENP6 block: 90.0*; SENP8 block-2: 16.0; SENP7 inh: 59.9*; SENP8 conf: 4.7; SENP6 conf: 25.7; SENP7 confirm: 27.1; Casp3 SENP sel: 7.5; Luc interf: 13.4

How did NS(=O)(=O)c1ccc(N=Nc2c(O)ccc3ccccc23)cc1 do in these assays?
SENP8 block-1: 0.1; Apaf-1 inh: -38.1; SENP1 inh: 4.2; SENP6 block: 10.5; SENP8 block-2: 18.0; SENP7 inh: 3.4

Results for O=c1c2ccccc2nnn1COc1cccc(Cl)c1 ?
SENP8 block-1: 35.9; Apaf-1 inh: 13.9; SENP1 inh: 1.6; SENP6 block: 57.5*; SENP8 block-2: 3.8; SENP7 inh: 35.0; SENP8 conf: 14.3; SENP6 conf: 57.9*; SENP7 confirm: 48.0; Casp3 SENP sel: 49.4; Luc interf: 1.7

What do the screens show for `COC(=O)c1cccc(CSc2nc3ccccc3[nH]2)c1`?
SENP8 block-1: 46.6; Apaf-1 inh: 6.8; SENP1 inh: 1.8; SENP6 block: 64.5*; SENP8 block-2: 18.9; SENP7 inh: 72.3*; SENP8 conf: 49.8; SENP6 conf: 50.1*; SENP7 confirm: 83.4*; Casp3 SENP sel: 64.3*; Luc interf: 68.0*

How did CC1(O)c2ccccc2C(=O)N1Cc1ccccc1 (centres undefined) do in these assays?
SENP8 block-1: 3.4; Apaf-1 inh: 4.1; SENP1 inh: 9.0; SENP6 block: -3.7; SENP8 block-2: 6.1; SENP7 inh: 3.0

What do the screens show for `CCOc1ccc(/C=C/C(=O)c2ccccc2)cc1`?
SENP8 block-1: 70.1*; Apaf-1 inh: 8.0; SENP1 inh: -6.4; SENP6 block: 75.9*; SENP8 block-2: -5.3; SENP7 inh: 83.4*; SENP8 conf: -23.8; SENP6 conf: 82.7*; SENP7 confirm: 87.9*; Casp3 SENP sel: 33.3; Luc interf: 80.1*

How did COC(=O)c1ccc(COC(=O)c2ccc(CS(=O)(=O)c3ccc(C)cc3)cc2)cc1 do in these assays?
SENP8 block-1: -3.2; Apaf-1 inh: -0.5; SENP1 inh: 1.7; SENP6 block: -29.4; SENP8 block-2: 20.2; SENP7 inh: -6.4

How did CC1=NN(c2nc3ccccc3[nH]2)C(=O)/C1=C/N(C)C do in these assays?
SENP8 block-1: 92.3*; Apaf-1 inh: 16.3; SENP1 inh: 0.8; SENP6 block: 88.2*; SENP8 block-2: 14.9; SENP7 inh: 95.9*; SENP8 conf: 87.7*; SENP6 conf: 84.1*; SENP7 confirm: 98.5*; Casp3 SENP sel: 96.8*; Luc interf: 91.3*

How did O=C(Oc1ccc2ccccc2c1Br)N1CCCCCC1 do in these assays?
SENP8 block-1: 78.5*; Apaf-1 inh: 15.6; SENP1 inh: -1.5; SENP6 block: 90.5*; SENP8 block-2: 16.0; SENP7 inh: 82.1*; SENP8 conf: 86.7*; SENP6 conf: 90.6*; SENP7 confirm: 95.9*; Casp3 SENP sel: 72.1*; Luc interf: 39.0

How did COc1cc(C=O)ccc1OCc1ccccc1Br do in these assays?
SENP8 block-1: 70.0*; Apaf-1 inh: 16.7; SENP1 inh: 1.2; SENP6 block: 75.3*; SENP8 block-2: 15.0; SENP7 inh: 66.0*; SENP8 conf: -7.9; SENP6 conf: 67.8*; SENP7 confirm: 88.6*; Casp3 SENP sel: 69.0*; Luc interf: 73.4*

What do the screens show for `CCCC1OC(c2cc3c(cc2Cl)OCO3)OCC1CC` (centres undefined)?
SENP1 inh: 2.1; SENP8 block-2: 6.0

Results for O=C(CCCOc1ccc(Cl)cc1)N1CCCCC1 ?
SENP8 block-1: -0.5; Apaf-1 inh: 6.3; SENP1 inh: 2.2; SENP6 block: -24.9; SENP8 block-2: 15.5; SENP7 inh: 10.4

What do the screens show for `C#CCOCCOCCOCCNc1nc(N2CCN(C(=O)C(Cc3ccc(O)cc3)n3cc(C(N)CC(C)C)nn3)CC2)nc(N2CCN(C(=O)C(Cc3cc4ccccc4[nH]3)n3cc(C(N)Cc4ccc(O)cc4)nn3)CC2)n1` (centres undefined)?
SENP8 block-1: -4.1; Apaf-1 inh: 35.2; SENP6 block: -14.2; SENP7 inh: -0.3

Results for Cc1ccccc1Nc1nc(N)c2ccccc2n1 ?
SENP8 block-1: 91.1*; Apaf-1 inh: -15.4; SENP1 inh: 0.6; SENP6 block: 2.6; SENP8 block-2: -229.5; SENP7 inh: 94.8*; SENP8 conf: 93.7*; SENP6 conf: 95.2*; SENP7 confirm: 101.6*; Casp3 SENP sel: 96.9*; Luc interf: 95.2*

Results for C/C(=C1/C(=O)N(c2ccc([N+](=O)[O-])cc2)N=C1c1ccccc1)N(C)C ?
SENP8 block-1: 13.1; Apaf-1 inh: 5.5; SENP6 block: 14.0; SENP7 inh: 9.2

What do the screens show for `C=CCOc1ccc(C2NC(=S)NC3=C2CCc2ccccc23)cc1` (centres undefined)?
SENP8 block-1: 3.7; Apaf-1 inh: 1.3; SENP1 inh: -12.1; SENP6 block: -1.5; SENP8 block-2: -196.3; SENP7 inh: 1.9

What do the screens show for `O=C(/C=C/c1ccccc1Cl)c1ccc(O)cc1`?
SENP8 block-1: 82.3*; Apaf-1 inh: 7.0; SENP1 inh: -1.4; SENP6 block: 89.9*; SENP8 block-2: 22.0; SENP7 inh: 72.7*; SENP8 conf: 8.2; SENP6 conf: -3.5; SENP7 confirm: -1.1; Casp3 SENP sel: 14.1; Luc interf: 55.2*
